High-throughput results from PubChem BioAssay.
M5 ag: CHRM5 agonism in calcium assay; P08912; CHO-K1 hM5 cells, Fluo-8 calcium fluorescence; 0% DMSO wells, 100% maximal acetylcholine response; activation, % at 3 µM; actives 0.19% (n = 360,000);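 active means activation above the run's mean over test compounds plus 3 SD, cut at about 23% in these data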;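 further: signal is peak over basal fluorescence ratio across the kinetic read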
Target sequence (P08912 whole entry, looked up): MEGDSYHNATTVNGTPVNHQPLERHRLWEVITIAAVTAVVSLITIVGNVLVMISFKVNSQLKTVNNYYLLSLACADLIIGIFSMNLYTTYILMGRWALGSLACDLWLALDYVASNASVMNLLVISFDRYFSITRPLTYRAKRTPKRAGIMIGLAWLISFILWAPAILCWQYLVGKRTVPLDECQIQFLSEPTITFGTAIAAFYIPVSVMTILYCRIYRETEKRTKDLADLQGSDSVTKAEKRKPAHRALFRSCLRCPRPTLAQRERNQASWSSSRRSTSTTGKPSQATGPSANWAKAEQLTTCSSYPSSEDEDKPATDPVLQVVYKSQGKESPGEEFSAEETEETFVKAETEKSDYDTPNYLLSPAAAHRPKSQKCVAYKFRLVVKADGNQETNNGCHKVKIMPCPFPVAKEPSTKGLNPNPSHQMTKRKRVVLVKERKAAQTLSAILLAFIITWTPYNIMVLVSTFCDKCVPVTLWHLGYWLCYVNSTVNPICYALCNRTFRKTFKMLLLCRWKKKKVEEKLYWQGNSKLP
M5 PAM: positive allosteric modulators of human muscarinic M5 receptor; P08912; CHO-K1 hM5, Fluo-8 calcium, ACh EC20 PAM; 0% = ACh EC20, 100% = ACh EC100; activation, % at 3 µM; actives 0.3% (n = 360,000); AID 624038;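 active means activation above the run cutoff, the mean activation of all test compounds plus 3 SD, cut at about 18% in these data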
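System: CHO-K1 cell line with stable human muscarinic M5 receptor expression | Also added: EC20 acetylcholine as agonist stimulus | Compound: One concentration, 3 µM final (nominal) | Timing: Fluo-8 loading 80 min at 37 °C plus 30 min room temperature | Measured by: Fluo-8 calcium dye fluorescence, kinetic read | Read-out basis: % activation, ACh-normalized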
M4 ag: CHRM4 agonism in calcium assay; activation, % at 3 µM; CHO-K1 hM4/Gqi5, Fluo-8 calcium fluorescence; vehicle 0%, full acetylcholine response 100%; P08173; AID 624127; actives 0.14% (n = 360,000);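 active means activation above the run mean over all test wells plus 3 SD, cut at about 32% in these data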;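 further: peak over basal fluorescence ratio per well then scaled between controls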
M4 PAM: positive allosteric modulators of human muscarinic M4 receptor | P08173 | CHO-K1 hM4/Gqi5, Fluo-8 calcium fluorescence, ACh EC20; 0% = ACh EC20, 100% = maximal ACh | activation, % at 3 µM | actives 0.4% (n = 360,000);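 active means activation above its plate's cutoff, the mean activation of sample wells plus 3 SD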
M4 antag: CHRM4 antagonism in calcium assay; P08173; CHO-hM4 cells, ACh EC80, Fluo-8 calcium fluorescence; inhibition, % at 3 µM; actives 0.73% (n = 360,000);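 active means inhibition above its plate's cutoff, the mean inhibition of sample wells plus 3 SD, cut at about 27% in these data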
M5 antag: blocks acetylcholine activation of human M5 receptor. CHO-hM5 cells, Fluo-8 calcium fluorescence, ACh EC80. inhibition, % at 3 µM. actives 0.59% (n = 360,000);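 active means inhibition above a per-plate cutoff, the mean of that plate's test compounds plus 3 SD, cut at about 27% in these data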
Hits are given with their value; . = inactive. An excerpt weighted towards active compounds, which were near 1.8% of everything screened.

SMILES	M5 ag	M5 PAM	M4 ag	M4 PAM	M4 antag	M5 antag
COc1ccc(C2=NN(C3=NN=C(N)Cc4ncnn43)C(O)(C(F)(F)F)C2)cc1 (stereo not given)	.	.	.	.	.	.
Cc1csc2c(N3CCN(C(=S)Nc4ccc(F)cc4F)CC3)ncnc12	.	.	.	.	.	29
Cc1cc(=O)n(-c2ccc3ccccc3n2)[nH]1	.	.	.	34	.	.
Cc1ccc(N2C(=O)N(CC(=O)Nc3ccccc3C)C(=O)C2C)cc1 (stereo not given)	.	19	.	.	.	.
O=C(NCc1ccco1)c1ccc2sc([C@@H]3O[C@H](CO)[C@@H](O)[C@H]3O)nc2c1	.	.	.	.	.	.
CCC(=O)N(CC)c1nc(-c2ccc(OC)cc2)cs1	.	.	59	.	.	.
O=C(O)c1cccc2c1-c1ccccc1/C2=N\Nc1ccccc1	.	.	.	.	.	.
Cc1ccc2c(c1)c1c3n2CCNC3CCC1 (stereo not given)	.	.	.	.	.	.
Cc1ccc(C(C)NC(=O)/C(C#N)=C\c2c(C)[nH]c3ccccc23)cc1 (stereo not given)	27.0	.	.	.	.	.
O=C(c1ccc(N2CCCC2=O)cc1)N1CCN(c2cccc(C(F)(F)F)c2)CC1	.	.	.	.	.	.
Cc1ccc2nc(C)c(CN3CCN(c4ccc([N+](=O)[O-])cc4Cl)CC3)n2c1	.	.	.	.	26	38
NC1=NC(=O)CC(C(=O)NCc2ccccc2)S1 (stereo not given)	.	.	.	16.5	.	.
CN(C)c1cc[n+](CC(=O)N2c3ccccc3Sc3ccccc32)cc1	.	.	.	.	48	.
CSc1ccc(/C=C(\NC(=O)c2ccccc2)C(=O)NN)cc1	.	.	.	.	.	.
O=C1c2cccc3c(O)ccc(c23)C(=O)N1c1ccc(Cl)cc1	33	.	75	.	.	.
CCOC(=O)c1cnc2c(C(=O)OC)cccc2c1NCCN1CCOCC1	.	.	.	.	.	.
CC(NC(=O)c1ccc(NC2=NC3CS(=O)(=O)CC3S2)cc1)c1ccccc1 (stereo not given)	.	.	.	.	94	.
CCCc1nc2n[nH]c(N)c2c2c1CCC2	.	.	.	.	.	.
CC(C)Cn1c(=O)c(C(=O)Nc2ccccc2S(N)(=O)=O)c(O)c2ccccc21	.	.	.	.	.	.
C=CCn1c2ccccc2c2nnc(SCC(N)=O)nc21	.	.	.	.	.	.
O=C1NCC(COCC2CC=CCC2)O1 (stereo not given)	.	.	.	27.9	.	.
COc1cc(/C=C/C(=O)NC(=O)c2ccccc2O)ccc1OC(C)=O	.	.	.	.	.	.
Clc1ccc(OCCN2CCN(c3ncnc4sccc34)CC2)cc1	.	.	.	.	35	33
CC(=O)Nc1ccc(N2C(=O)c3ccc(S(=O)(=O)c4ccc(C(=O)O)cc4)cc3C2=O)cc1	.	.	.	.	.	.
CN(C(=O)COC(=O)C1=COCCO1)C1(C#N)CCCCC1	.	.	.	.	.	.
SMILES	M5 ag	M5 PAM	M4 ag	M4 PAM	M4 antag	M5 antag
Clc1ccc(CSc2nnc(-c3ccncc3)o2)c(Cl)c1	.	.	.	32.3	.	.
CCOc1ccc(NS(=O)(=O)c2c(C(=O)N3CCCCCC3)c(C)n(C)c2C)cc1	.	.	.	.	.	.
O=C(Nc1c[nH]c(=O)[nH]c1=O)c1cccc(F)c1	.	.	.	.	.	.
CCN(CC)S(=O)(=O)c1cccc(NC(=O)CNc2cccc(S(=O)(=O)N3CCCC3)c2)c1	.	.	.	.	.	38
CC(C)(C)c1cc(CCC(=O)NNC(=S)NC(=O)c2ccccc2)cc(C(C)(C)C)c1O	.	.	37	.	.	.
COc1ccc2c(c1)N(C[C@H](C)CN(C)C)c1ccccc1S2	.	.	.	.	54	60
Nc1nc(-c2ccc3c(c2)OCCO3)cs1	.	.	.	.	.	.
CCc1nc(SCc2ccc(Cl)cc2)n[nH]1	.	.	.	.	.	.
Cc1ccccc1C(=O)NNc1ncnc2c1cnn2C	.	.	.	.	.	.
C[C@H]1CNC(=O)c2c(C(=O)NC3CCN(C(=O)OC(C)(C)C)CC3)ncn21	.	.	.	.	.	.
CCCCCCC[N+](CC)(CC)CCCCc1ccc(Cl)cc1	.	.	.	.	38	.
COc1ccccc1CNC(=O)Cn1cc(Br)ccc1=O	.	.	.	.	.	.
O=C(NCCCN1CCOCC1)NC1CCCCC1	.	.	.	.	.	.
OCC1(Cc2ccccc2)CCN(CCCC2CCCC2)CC1	.	.	.	.	49	.
O=C(COC(=O)CCNS(=O)(=O)c1ccc(Cl)cc1)Nc1ccccc1OC(F)F	.	.	.	.	.	.
CC1CCCN(C(=S)NCCc2ccccc2)C1 (stereo not given)	.	19.3	.	.	.	.
COc1ccccc1-n1c(C)nc2cc(C(=O)O)ccc21	.	19	.	.	.	.
CC(C[N+](C)(C)C)OC(=O)C1(c2ccccc2)CCCC1 (stereo not given)	.	.	.	.	.	42
CCC1CCCCN1S(=O)(=O)c1ccc(S(=O)(=O)N(Cc2ccccn2)CC2CCCO2)cc1 (stereo not given)	.	.	.	.	.	.
CCN(C(=O)CSc1nc(N)cc(=O)[nH]1)c1c(N)n(Cc2ccccc2)c(=O)[nH]c1=O	.	.	.	.	.	.
CC1CC2(CCCCC2)N2C(=O)C(=O)c3cccc1c32 (stereo not given)	62.7	.	.	.	.	.
CCN(Cc1ccccc1)C(=O)C1CCN(S(=O)(=O)c2ccc3c(c2)OCCO3)CC1	37	.	.	.	.	.
O=[N+]([O-])c1ccc(NC(=S)NCCc2ccc(F)cc2)cc1	.	.	.	.	.	33
Cc1cccc(-n2ncc3c(N4CCOCC4)ncnc32)c1	.	.	.	.	.	.
CC1CCCC(NC(=O)c2cccc(S(=O)(=O)N3CCOCC3)c2)C1C (stereo not given)	.	.	.	16	.	.
Cc1cccc(Nc2ncccc2C(=O)NCc2cccs2)c1C	.	.	.	.	38	.
